# Bioassay records as filed in PubChem BioAssay.
# ANO1 activ – activators or potentiators of mouse TMEM16A chloride channel; B-score at 10 µM; Q8BHY3; AID 623877; actives 0.3% (n = 340,000); HEK293 TMEM16A/YFP-H148Q/I152L, iodide quench fluorescence; hits give low values;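 active = fluorescence-ratio B-score plate-corrected deviation score at least 3 library SD below zero, with starting fluorescence score within 5 deviations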;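 note: channel opened by trigger with iodide after compound preincubation; score built on the fluorescence ratio of max minus min over baseline; more negative score means more quench and so TMEM16A activation or potentiation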
# ANO1 block – blocks the mouse calcium-activated chloride channel TMEM16A. Q8BHY3. HEK293 TMEM16A/YFP iodide influx fluorescence, ionomycin. normalized B-score (activity score, 25-100; higher = stronger inhibition) at 10 µM. actives 1.2% (n = 310,000);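 active = ratio plate-corrected score three or more library SD toward inhibition, starting fluorescence score within five deviations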;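 note: score derived from kinetic fluorescence span divided by baseline fluorescence per well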
# MC4R barr agon – agonists of human melanocortin 4 receptor (MC4R) beta-arrestin; actives 0.98% (n = 360,000); activation, % at 8.9 µM; U2OS MC4R beta-arrestin complementation, luminescence; percent of melanotan II response, DMSO zero; P32245;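 active = activation above a per-plate cutoff, the mean activation of sample wells on that plate plus 3 SD, cut at about 8% in these data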
# Target sequence (P32245 whole entry, looked up): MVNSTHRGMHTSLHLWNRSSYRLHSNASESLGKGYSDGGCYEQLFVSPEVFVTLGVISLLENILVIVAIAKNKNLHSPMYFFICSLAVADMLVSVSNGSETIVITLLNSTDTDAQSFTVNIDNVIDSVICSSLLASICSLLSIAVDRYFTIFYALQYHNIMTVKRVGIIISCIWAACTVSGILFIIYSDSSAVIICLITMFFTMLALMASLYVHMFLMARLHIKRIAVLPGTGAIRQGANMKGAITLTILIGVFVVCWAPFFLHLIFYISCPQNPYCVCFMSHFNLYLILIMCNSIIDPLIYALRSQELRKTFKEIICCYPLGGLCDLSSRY
# MIN6 prolif – MIN6 beta-cell proliferation induction; AID 2380; MIN6 cells proliferation, ATPlite luminescence, 48 h; cells starved in 0.2% serum; 100% = growth in 10% serum; actives 0.29% (n = 330,000); proliferation, % at 10 µM;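 active = compounds whose signal lies at least 3.5 SD above the mean of all wells on their plate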
# MC4R antagonist – antagonists of human melanocortin 4 receptor (MC4R); P32245; MC4R-expressing cells, MTII-stimulated cAMP, LANCE TR-FRET; inhibition, % at 6.5 µM; actives 0.48% (n = 360,000); AID 540295;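 active = inhibition above its plate's cutoff, the mean of tested wells on that plate plus 3 SD, cut at about 29% in these data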
#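 Material: U2OS-MC4R stable cell line | Reagent: Melanotan II challenge after compound preincubation | Doses: One concentration, 6.5 µM nominal | Incubation: 30-min compound preincubation, 1-h Melanotan II challenge, 1-h detection, room temperature | Signal: TR-FRET cAMP assay | Replicates: One well per compound, no replicates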
# m5-HT2A agonist – mouse HTR2A agonism via beta-arrestin recruitment; P35363; CHO-K1 mHTR2A beta-arrestin complementation, luminescence; percent of 30 µM serotonin response; activation, % at 7.6 µM; actives 0.66% (n = 360,000);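 active = activation above a run cutoff, the mean activation of all tested compounds plus 3 SD, cut at about 14% in these data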
# U2OS cAMP counter – nonselective cAMP signaling inhibitor, MC4R antagonist counter-screen; actives 26% (n = 1,600); parental U2OS, forskolin cAMP, LANCE TR-FRET; AID 602193; shares compounds with MC4R antagonist; inhibition, % at 6.5 µM;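 active = mean inhibition over triplicates above the low-control well mean plus 3 SD, set per campaign, cut at about 13% in these data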;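 note: signal is single emission at 671 nm which falls as cellular cAMP rises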
# MC4R antag conf – human MC4R cAMP antagonism confirmation; AID 602195; inhibition, % at 6.5 µM; actives 27% (n = 1,600); MC4R-expressing cells, MTII-stimulated cAMP, TR-FRET; shares compounds with MC4R antagonist; in the data active = inhibition above about 29%
# Numbers stand for hits; i = inactive; nt = no result shown. Compounds with a hit are over-represented: about 3.4% of the library has one in this group of screens.
SMILES,ANO1 activ,ANO1 block,MC4R barr agon,MIN6 prolif,MC4R antagonist,m5-HT2A agonist,U2OS cAMP counter,MC4R antag conf
CCCc1nnc(NC(=O)CC(C)c2ccccc2)s1 (centres undefined),i,i,i,i,30,i,i,i
COc1ccc(CN2CCC[C@]3(N[C@H](c4ccccc4)[C@@H]4C(=O)N(Cc5ccccc5)C(=O)[C@@H]43)C2=O)cc1,nt,nt,i,nt,29,i,i,i
O=C(c1ccc(Br)cc1)C(CN1CCOCC1)c1ccccc1 (centres undefined),i,i,i,i,41,i,i,i
Cc1ccc(CC(=O)NCC(O)c2ccccc2)cc1 (centres undefined),i,i,i,i,i,i,nt,nt
COc1cccc(Oc2ccc(C(F)(F)F)cc2NC(=O)CN2C(=O)NC3(CCCC3)C2=O)c1,i,nt,i,i,i,i,nt,nt
COc1ccccc1CNC(=O)C1(C)CCN1C(=O)C1(c2ccccc2)CC1 (centres undefined),nt,nt,i,nt,i,i,nt,nt
O=C(c1cc(-c2cccs2)nn1-c1ccccc1)N1CCN(S(=O)(=O)c2ccccc2)CC1,i,i,i,i,28.7,i,i,i
CCOC(=O)C1=C(C)C2C3C(=O)N(c4ccccc4C)C(=O)C3C1(C)C1C(=O)N(c3ccccc3C)C(=O)C21 (centres undefined),i,i,i,i,31.4,i,i,i
CN(NS(=O)(=O)c1ccc(Br)cc1)c1nc(C(F)(F)F)nc2ccccc12,i,25,i,i,32,i,i,i
Cc1ccc(NC(=O)CCCN2C(=O)c3cccc4cccc(c34)C2=O)cc1,i,i,i,i,i,i,nt,nt
O=C(O)c1cnn(-c2nc(-c3ccc(F)cc3)cs2)c1C(F)(F)F,i,i,i,i,32.4,i,i,i
CC(C)[C@H](CN1CCC[C@H]1CN1C(N)=NC[C@@H]1Cc1ccccc1)N1C[C@@H](Cc2ccccc2)N(CCc2ccc(Cl)c(Cl)c2)C1=N,i,nt,i,i,31,i,i,43
O=C1/C(=C\c2ccccn2)SC(=S)N1Nc1ncc(C(F)(F)F)cc1Cl,i,i,i,i,i,i,nt,nt
CCC(C(=O)NCCc1c[nH]c2ccc(C)cc12)c1ccccc1 (centres undefined),i,i,i,i,i,i,nt,nt
Cc1cccc(C)c1NC(=O)COc1ccccc1C(=O)Nc1ccc(Br)cn1,i,i,i,i,33,i,50,91
CC1=C(C)CC(C(=O)NCc2ccccc2F)C(C(=O)O)C1 (centres undefined),i,i,i,i,i,i,nt,nt
Cc1ccc(CN(C)C(=O)COC(=O)CSc2ccc(C(N)=O)cc2[N+](=O)[O-])cc1,i,i,i,i,38,i,14,35
C=CCN1CCN(C(=O)c2ccc(-c3ccccc3)cc2)CC1,i,i,i,i,i,i,nt,nt
COc1ccc(-c2noc(CN(C)CCC3CCCCO3)n2)cc1 (centres undefined),i,i,i,i,32,i,i,i
COC(=O)COc1ccc2cc(-c3ccccc3)c(=O)oc2c1,i,i,i,i,40,i,24,56
CCOC(=O)c1ccc(NC(=O)c2nc[nH]c2C(=O)N(C)CCO)cc1,nt,nt,i,nt,i,i,nt,nt
CN(Cc1ccccc1)C(=O)COC(=O)C1CCN(S(=O)(=O)c2ccc3c(c2)OCCO3)CC1,i,i,i,i,i,i,nt,nt
Cc1cccc(C(=O)NCC(=O)OCC(=O)c2ccc(Br)s2)c1,i,nt,i,i,44.3,i,32.9,69.8
COc1ccc(/C=C/C(=O)OCC(=O)NC2CCCCCCC2)cc1,i,nt,i,i,i,i,nt,nt
Cc1oc(-c2cc(F)ccc2F)nc1CN1CCC(C(=O)N2CCOCC2)CC1,i,i,i,i,i,i,nt,nt
SMILES,ANO1 activ,ANO1 block,MC4R barr agon,MIN6 prolif,MC4R antagonist,m5-HT2A agonist,U2OS cAMP counter,MC4R antag conf
Cn1cnc([N+](=O)[O-])c1Sc1nc(N)nc2c1ncn2C1CC(O)C(CO)O1 (centres undefined),i,nt,i,nt,i,i,nt,nt
CCC[C@@H](CN1CCC[C@H]1CN1C(N)=NC[C@H]1CC(C)C)N1C[C@@H](Cc2ccccc2)N(CCc2ccc(Cl)c(Cl)c2)C1=N,nt,nt,i,i,29,i,i,39
COc1ccccc1-c1sc2ccccc2c1-c1ccc(OCCN2CCCCC2)cc1,i,nt,i,nt,i,i,nt,nt
Cc1ccc(-c2nn(-c3ccccc3)cc2C=C2C(=O)CC(C)(C)CC2=O)cc1,i,i,i,i,31,i,18,i
COc1ccc(N2CCN(C(=O)COc3ccc4c(C)cc(=O)oc4c3C)CC2)cc1,i,i,i,i,i,i,nt,nt
Cn1c(=O)c2c(-c3ccccc3)n(-c3ccccc3)cc2n(C)c1=O,nt,nt,i,nt,i,i,nt,nt
C[C@H](NC(=O)c1[nH]cnc1C(=O)Nc1ccc(CNC(=O)OC(C)(C)C)cc1)C(=O)OCc1ccccc1,i,100,i,i,29,i,i,i
Cc1cccc(-n2c(-c3ccoc3C)n[nH]c2=S)c1,i,i,i,i,30,i,i,i
N#C/C(=C(/O)COC(=O)c1ccccc1O)c1nc2ccccc2s1,i,i,i,i,i,i,nt,nt
Cc1ccccc1OCc1nnc(SC(C)C(=O)O)n1-c1ccccc1 (centres undefined),nt,nt,i,nt,42,i,i,i
COc1ccc(N2CCN(C(=O)c3ccc(COc4ccc5c(C)cc(=O)oc5c4)cc3)CC2)cc1,i,i,i,i,31.1,i,i,i
O=S(=O)(Nc1ccc(-c2ccc3nncn3n2)cc1)c1cccs1,i,i,i,i,i,i,nt,nt
CCC1(CC)NC(=S)NC1=S,i,nt,i,nt,i,i,nt,nt
COCCOc1ccc(C(F)(F)F)cc1NC(=O)c1ccc(F)cc1,i,i,i,i,i,i,nt,nt
COc1ccc(CN2C(=O)CN(S(C)(=O)=O)CC2(C)C(=O)Nc2c(C)cccc2C)cc1OC (centres undefined),nt,nt,nt,nt,nt,i,nt,nt
CC(=O)c1cn(CC(=O)NCc2ccc3c(c2)OCO3)c2ccccc12,i,i,i,i,31.4,i,i,i
O=C(c1cccc([N+](=O)[O-])c1)c1ccc2c(c1)OCCOCCOCCOCCO2,i,i,i,i,35,i,i,i
